# Laboratory results from ChEMBL document CHEMBL1145831 (J Med Chem, 2003).
# Columns and labels:
# [1] = test system: CCRF-CEM; experiment: In vitro growth inhibitory activity in the human CCRF-CEM leukemia cell line.; format: functional, cell-based
# Summary of the method: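 CCRF-CEM human leukemia cells in log phase, 4.8 × 10⁴ cells per 2 mL well. Medium was RPMI-1640 with 10% dialyzed FBS and 25 mM HEPES. Compounds were serially diluted 1:3 in DMSO and added to duplicate wells, with DMSO-only controls, at 0.5% final DMSO. Cells were exposed 72 h at 37 °C in humidified 5% CO₂, then counted. IC50 in nM.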
# [2] = test system: Mus musculus; experiment: In vivo antitumor activity against murine pancreatic adenocarcinoma and measured as number of deaths on a schedule of 10-14 days and at a total dose of 41 mg/kg; format: ADME, organism-based; design: dose 41 mg/kg
# Summary of the method: (§1)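 Mice bearing drug-sensitive murine pancreatic adenocarcinoma Panc-03 were dosed on the listed days at the listed total doses. Dosing solutions were made in water from stock solutions and injected within 20 min. Chlorohydrin solutions were acidified with 0.05% citric acid. Tolerance was recorded as body weight loss and number of deaths.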
# [3] = test system: Mus musculus; experiment: Log cell kill of tumor bearing mice on a schedule of 10-14 days and at a total dose of 41 mg/kg; format: functional, organism-based; design: dose 41 mg/kg
# Summary of the method: (§2)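 Panc-03 murine pancreatic adenocarcinoma in mice. Aqueous dosing solutions were prepared from stocks and injected within 20 min; chlorohydrins were acidified with 0.05% citric acid. Log cell kill was calculated from tumor growth delay, the difference in days between treated and control animals to reach 1000 mg tumor weight.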
# [4] = test system: Mus musculus; experiment: In vivo antitumor activity against murine pancreatic adenocarcinoma and measured as % weight loss on a schedule of 10-14 days and at a total dose of 41 mg/kg; format: functional
# Summary of the method: (§3)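 Body weight loss was tracked in mice implanted with the Panc-03 murine pancreatic adenocarcinoma. Injections were given within 20 min of aqueous preparation from stock solutions, with chlorohydrins acidified using 0.05% citric acid.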
# [5] = test system: Mus musculus; experiment: Ratio of the median tumor weight in the treatment group over the median tumor weight in the control group on a schedule of 10-14 days and at a total dose of 41 mg/kg; format: functional
# Summary of the method: (§4)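 Mice bearing the drug-sensitive murine pancreatic adenocarcinoma Panc-03. Dosing solutions were made in water from stock solutions and injected within 20 min of preparation; chlorohydrins were acidified with 0.05% citric acid. T/C (%) = median tumor weight of the treated group ÷ median tumor weight of controls × 100, calculated when control median tumor weight reached 1 g.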
# [6] = test system: Mus musculus; experiment: In vivo antitumor activity against murine pancreatic adenocarcinoma and measured as % weight loss on a schedule of 3,8days and at a total dose of 16 mg/kg; format: functional; summary of the method: as §3
# [7] = test system: Mus musculus; experiment: Ratio of the median tumor weight in the treatment group over the median tumor weight in the control group on a schedule of 3,8days and at a total dose of 16 mg/kg; format: functional; summary of the method: as §4
# [8] = test system: Mus musculus; experiment: Log cell kill of tumor bearing mice on a schedule of 3,8days and at a total dose of 16 mg/kg; format: functional, organism-based; design: dose 16 mg/kg; summary of the method: as §2
# [9] = test system: Mus musculus; experiment: In vivo antitumor activity against murine pancreatic adenocarcinoma and measured as number of deaths on a schedule of 3,8days and at a total dose of 16 mg/kg; format: ADME, organism-based; design: dose 16 mg/kg; settings: 192 h; summary of the method: as §1
# [10] = test system: Mus musculus; experiment: In vivo antitumor activity against murine pancreatic adenocarcinoma and measured as number of deaths on a schedule of 3-10 days and at a total dose of 32 mg/kg; format: ADME, organism-based; design: dose 32 mg/kg; summary of the method: as §1
# [11] = test system: Mus musculus; experiment: In vivo antitumor activity against murine pancreatic adenocarcinoma and measured as % weight loss on a schedule of 3-9 days and at a total dose of 42 mg/kg; format: functional; summary of the method: as §1
# [12] = test system: Mus musculus; experiment: Ratio of the median tumor weight in the treatment group over the median tumor weight in the control group on a schedule of 3-10 days and at a total dose of 32 mg/kg; format: functional
# Summary of the method: (§5)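 Panc-03 murine pancreatic adenocarcinoma in mice, with injectable solutions prepared in water from stock and given within 20 min; chlorohydrins were acidified with 0.05% citric acid. %T/C is median tumor weight of the treated group over that of the control group × 100, calculated when control median tumor weight reaches 1 g. T/C ≤ 42% is taken as significant activity.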
# [13] = test system: Mus musculus; experiment: In vivo antitumor activity against murine pancreatic adenocarcinoma and measured as number of deaths on a schedule of 3-9 days and at a total dose of 42 mg/kg; format: ADME, organism-based; design: dose 42 mg/kg; summary of the method: as §1
# [14] = test system: Mus musculus; experiment: In vivo antitumor activity against murine pancreatic adenocarcinoma and measured as % weight loss on a schedule of 3-10 days and at a total dose of 32 mg/kg; format: functional; summary of the method: as §1
# [15] = test system: Mus musculus; experiment: Ratio of the median tumor weight in the treatment group over the median tumor weight in the control group on a schedule of 3-9 days and at a total dose of 42 mg/kg; format: functional; summary of the method: as §5
smiles,measurement,setting,value
CNCC(=O)NCc1ccc([C@H](Cl)[C@H](O)[C@@H](C)[C@@H]2C/C=C/C(=O)N[C@H](Cc3ccc(OC)c(Cl)c3)C(=O)NCC(C)(C)C(=O)O[C@@H](CC(C)C)C(=O)O2)cc1,IC50,[1],0.04 nM
CC(=O)O[C@H]1C(=O)[C@@]2(C)[C@H]([C@H](OC(=O)c3ccccc3)[C@]3(O)C[C@H](OC(=O)[C@H](O)[C@@H](NC(=O)c4ccccc4)c4ccccc4)C(C)=C1C3(C)C)[C@]1(OC(C)=O)CO[C@@H]1C[C@@H]2O [PACLITAXEL],Death,[2],0
same,Log kill,[3],4.2
same,Weight loss,[4],-5%
same,T/C,[5],0%
COc1cccc2c1C(=O)c1c(O)c3c(c(O)c1C2=O)C[C@@](O)(C(=O)CO)C[C@@H]3O[C@H]1C[C@H](N)[C@H](O)[C@H](C)O1 [DOXORUBICIN],Weight loss,[6],-12%
same,T/C,[7],16%
same,Log kill,[8],1.5
same,Death,[9],0
COc1ccc(C[C@H]2NC(=O)/C=C/C[C@@H]([C@H](C)[C@H]3O[C@@H]3c3ccc(CN4CCN(C(=O)OC(C)(C)C)CC4)cc3)OC(=O)[C@H](CC(C)C)OC(=O)C(C)(C)CNC2=O)cc1Cl,IC50,[1],0.001 nM
COc1ccc(C[C@H]2NC(=O)/C=C/C[C@@H]([C@H](C)[C@H]3O[C@@H]3c3ccccc3)OC(=O)[C@H](CC(C)C)OC(=O)C(C)(C)CNC2=O)cc1Cl [CRYPTOPHYCIN 52],Death,[10],0
same,Weight loss,[11],-9.6%
same,T/C,[12],3%
same,Death,[13],3
same,Weight loss,[14],1.6%
same,T/C,[15],1%
same,IC50,[1],0.022 nM
CCN(CC)Cc1ccc([C@H]2O[C@@H]2[C@@H](C)[C@@H]2C/C=C/C(=O)N[C@H](Cc3ccc(OC)c(Cl)c3)C(=O)NCC(C)(C)C(=O)O[C@@H](CC(C)C)C(=O)O2)cc1,IC50,[1],0.003 nM
COc1ccc(C[C@H]2NC(=O)/C=C/C[C@@H]([C@H](C)[C@@H](O)[C@@H](Cl)c3ccc(OC(=O)C(C)(C)CN)cc3)OC(=O)[C@H](CC(C)C)OC(=O)C(C)(C)CNC2=O)cc1Cl,IC50,[1],0.79 nM
COc1ccc(C[C@H]2NC(=O)/C=C/C[C@@H]([C@H](C)[C@H]3O[C@@H]3c3cccc(C)c3)OC(=O)[C@H](CC(C)C)OC(=O)C(C)(C)CNC2=O)cc1Cl,IC50,[1],0.15 nM
COc1ccc(C[C@H]2NC(=O)/C=C/C[C@@H]([C@H](C)/C=C/c3cccc(C)c3)OC(=O)[C@H](CC(C)C)OC(=O)C(C)(C)CNC2=O)cc1Cl,IC50,[1],25 nM
COc1ccc([C@H]2O[C@@H]2[C@@H](C)[C@@H]2C/C=C/C(=O)N[C@H](Cc3ccc(OC)c(Cl)c3)C(=O)NCC(C)(C)C(=O)O[C@@H](CC(C)C)C(=O)O2)cc1,IC50,[1],0.28 nM
COC(=O)c1ccc([C@H](Cl)[C@H](O)[C@@H](C)[C@@H]2C/C=C/C(=O)N[C@H](Cc3ccc(OC)c(Cl)c3)C(=O)NCC(C)(C)C(=O)O[C@@H](CC(C)C)C(=O)O2)cc1,IC50,[1],0.037 nM
COc1ccc(C[C@H]2NC(=O)/C=C/C[C@@H]([C@H](C)/C=C/c3ccc(CO)cc3)OC(=O)[C@H](CC(C)C)OC(=O)C(C)(C)CNC2=O)cc1Cl,IC50,[1],0.79 nM
COc1ccc(C[C@H]2NC(=O)/C=C/C[C@@H]([C@H](C)/C=C/c3csc(C)n3)OC(=O)[C@H](CC(C)C)OC(=O)C(C)(C)CNC2=O)cc1Cl,IC50,[1],460 nM
COc1ccc(C[C@H]2NC(=O)/C=C/C[C@@H]([C@H](C)[C@@H](O)[C@@H](Cl)c3ccc(C)c(C)c3)OC(=O)[C@H](CC(C)C)OC(=O)C(C)(C)CNC2=O)cc1Cl,IC50,[1],0.6 nM
COc1ccc(C[C@H]2NC(=O)/C=C/C[C@@H]([C@H](C)[C@H]3O[C@@H]3c3cc(C)ccc3C)OC(=O)[C@H](CC(C)C)OC(=O)C(C)(C)CNC2=O)cc1Cl,IC50,[1],2 nM
